{"data": "Published values of several laboratories", "SLC6A2": "Sodium-dependent noradrenaline transporter (SLC6A2, Homo sapiens, UniProt P23975)", "CECR2": "Chromatin remodeling regulator CECR2 (CECR2, Homo sapiens, UniProt Q9BXF3)", "note": "Compare with care: the assays were run in different laboratories."}
{"Compound": "Fc1ccc(C(c2ccc(F)cc2)c2nnnn2CCCN2CCC(Cc3ccccc3)CC2)cc1", "target": "SLC6A2", "assay": "transporter uptake, inhibitor", "test system": "HEK293", "conditions": "1 µM", "measurement": "inhibition", "result": "39.7%"}
{"Compound": "CCN1CCN(Cc2ccc(NC(=O)c3ccc(C)c(Oc4ccnc5[nH]ccc45)c3)cc2C(F)(F)F)CC1", "target": "Serine/threonine-protein kinase 10 (STK10, Homo sapiens, UniProt O94804)", "assay": "target engagement in cells, inhibitor, chemoproteomics", "test system": "A-375", "conditions": "5 µM", "measurement": "inhibition", "result": "-138%"}
{"Compound": "CNC(=O)c1cc(Oc2ccc(NC(=O)Nc3ccc(Cl)c(C(F)(F)F)c3)cc2)ccn1", "target": "Fibroblast growth factor receptor 1 (FGFR1, Homo sapiens, UniProt P11362)", "assay": "enzyme activity, inhibitor", "conditions": "10 µM", "measurement": "inhibition", "result": "99%"}
{"Compound": "Nc1ncnc2occ(-c3ccc(NC(=O)Nc4cc(C(F)(F)F)ccc4F)cc3)c12", "target": "Peripheral plasma membrane protein CASK (CASK, Homo sapiens, UniProt O14936)", "assay": "cell-free assay", "conditions": "20 µM", "measurement": "remaining signal", "result": "56%"}
{"Compound": "C[S+]([O-])c1ccc(-c2nc(-c3ccncc3)c(-c3ccc(F)cc3)[nH]2)cc1 (centres unmarked)", "target": "CECR2", "assay": "thermal stability, DSF", "conditions": "10 µM", "measurement": "ΔTm", "result": "0.89 °C"}
{"Compound": "Clc1ccc(C(c2ccccc2)c2nnnn2CCCN2CCC(CCc3ccccc3)CC2)cc1 (centres unmarked)", "target": "SLC6A2", "assay": "transporter uptake, inhibitor", "test system": "HEK293", "conditions": "1 µM", "measurement": "inhibition", "result": "50.1%"}
{"Compound": "Cc1ccc(C(=O)Nc2ccc(CN3CCN(C)CC3)c(C(F)(F)F)c2)cc1C#Cc1cnc2cccnn12", "target": "Serine/threonine-protein kinase WNK4 (WNK4, Homo sapiens, UniProt Q96J92)", "assay": "enzyme activity, inhibitor", "conditions": "23.5 nM", "measurement": "remaining activity", "result": "93%"}
{"Compound": "Oc1ccc(-c2nc(-c3ccncc3)c(-c3ccc(F)cc3)[nH]2)cc1", "target": "CECR2", "assay": "thermal stability, DSF", "conditions": "10 µM", "measurement": "ΔTm", "result": "1.3 °C"}
{"Compound": "CC(=O)N[C@H]1CSSC[C@@H](C(=O)N[C@H](Cc2c[nH]c3ccccc23)C(N)=O)NC(=O)[C@@H](Cc2ccccc2)NC(=O)[C@H](CCCNC(=N)N)NC1=O", "target": "Melanocortin receptor 4 (MC4R, Homo sapiens, UniProt P32245)", "assay": "cAMP, agonist", "test system": "HEK293", "conditions": "3 min", "measurement": "Emax", "result": "0%"}
{"Compound": "Clc1ccc(C(c2ccccc2)c2nnnn2CCCN2CCC(Cc3ccccc3)CC2)cc1 (centres unmarked)", "target": "SLC6A2", "assay": "transporter uptake, inhibitor", "test system": "HEK293", "conditions": "1 µM", "measurement": "inhibition", "result": "93.4%"}
{"Compound": "CC(C)(C)c1nc(-c2cccc(NS(=O)(=O)c3c(F)cccc3F)c2F)c(-c2ccnc(N)n2)s1", "target": "Mitotic checkpoint serine/threonine-protein kinase BUB1 beta (BUB1B, Homo sapiens, UniProt O60566)", "assay": "enzyme activity, inhibitor, radiometric", "conditions": "1 µM", "measurement": "remaining activity", "result": "101%"}
{"Compound": "NS(=O)(=O)c1ccc(Nc2nc(-c3ccc(F)cc3)c3ccccc3n2)cc1", "target": "CECR2", "assay": "binding, competition with immobilised ligand", "conditions": "1 µM", "measurement": "remaining binding", "result": "79%"}
{"Compound": "Clc1ccc(C(c2ccc(Cl)cc2)c2nnnn2CCCCN2CCN(Cc3ccccc3)CC2)cc1", "target": "SLC6A2", "assay": "transporter uptake, inhibitor", "test system": "HEK293", "conditions": "1 µM", "measurement": "inhibition", "result": "79%"}
{"Compound": "CCCOc1ccc(OC)c(F)c1C(=O)c1ccc(C(=O)N[C@@H]2CNC[C@H]2NC(=O)c2ccc3[nH]ncc3c2)cc1", "target": "cAMP-dependent protein kinase catalytic subunit PRKX (PRKX, Homo sapiens, UniProt P51817)", "assay": "enzyme activity, inhibitor", "conditions": "0.1 µM", "measurement": "remaining activity", "result": "16%"}
